An excerpt weighted towards active compounds, which were near 3.4% of everything screened.
AHR act = AHR activators, primary screen, cell-based, luminescence, luciferase reporter, human. Aryl hydrocarbon receptor (Homo sapiens), P35869. activation, % at 5 µM. AHR-responsive luciferase reporter cells. 320,000 tested, 2.5% active; in the data active means activation above about 47%;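 further: 0% = vehicle wells and 100% = reference agonist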
Arrestin-AP2 inh = inhibitors of beta-arrestin/AP2 binding, primary screen, biochemical, GPCR trafficking, flow cytometry | FITC-arrestin peptide / GST-AP2 beads; AP2 beta2 appendage carries R879A mutation | beta-arrestin 1 C-terminal peptide binding to AP2 beta2-adaptin appendage (human) | inhibition, % at 10 µM | 340,000 tested, 0.31% active;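 active means inhibition above a set limit, near 3 SD of compounds lacking own fluorescence, cut at about 54% in these data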;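 further: plate controls were DMSO wells for no effect and 5 µM unlabelled arrestin peptide for full effect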
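System: GST-tagged AP2 beta2-adaptin appendage (R879A) on 4 µm glutathione beads / Reagent: FITC-arrestin peptide, 50 nM / Detection: HyperCyt-sampled flow cytometry, FL1 channel, ex 488/em 535 nm / Timing: 12 min plus 1 h, RT / Buffer or medium: PBS plus Tween 20 (0.05%) and BSA (0.1%)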
PolyA inh = polyadenylation inhibitors in yeast reporter cells, primary screen, luminescence, S. cerevisiae; S. cerevisiae SKY197-pL101 polyadenylation reporter, beta-gal luminescence; efflux-impaired pdr1/pdr3 knockout yeast; score 100 = 6 SD above DMSO; activity score, % at 12 µM; 300,000 tested, 0.02% active;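 active means lowest replicate activity score at least 50, where 100 means six control SD above control mean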;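 further: yeast exposed to compound for 9 h at 30 °C; higher score means more reporter readthrough which indicates perturbed polyadenylation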
UCH37 DUB inh = inhibitors of human UCH37 deubiquitinase, primary screen, biochemical, Ub-AMC cleavage, fluorescence. Ubiquitin carboxyl-terminal hydrolase isozyme L5 (Homo sapiens), Q9Y5K5. purified proteasome/UCH37. inhibition, % (concentration not given with the values). 330,000 tested, 0.33% active;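 active means mean inhibition over replicate wells above about 20%, limit read from the data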;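 further: 0% = compound-free wells with enzyme and 100% = wells lacking proteasome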
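Material: human UCH37 enzyme supplied as purified proteasome complex / Amount: 0.15 nM proteasome as dispensed / Buffer or medium: pH 7.4 Tris-HCl (50 mM) with ovalbumin, ATP-MgCl2, DTT / Times: preincubation 30 min, reaction 25 min, room temperature / Technique: AMC fluorescence from Ub-AMC cleavage, excitation 355 nm, emission 460 nm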
A3A deaminase = APOBEC3A ssDNA deaminase inhibitors, primary screen, selectivity assay for APOBEC3G inhibitor project, biochemical, FAM/TAMRA oligo cleavage fluorescence | DNA dC->dU-editing enzyme APOBEC-3A (Homo sapiens), P31941 | recombinant A3A, FAM/TAMRA ssDNA deamination fluorescence | inhibition, % at 20 µM | 330,000 tested, 0.41% active | AID 493011, 2011;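 active means at least 40% inhibition at 20 µM here, with at most 30% in a related deaminase screen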;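 further: plate controls were A3A with DMSO for no effect and wells lacking A3A enzyme for full effect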
Target sequence (P31941 whole entry, looked up): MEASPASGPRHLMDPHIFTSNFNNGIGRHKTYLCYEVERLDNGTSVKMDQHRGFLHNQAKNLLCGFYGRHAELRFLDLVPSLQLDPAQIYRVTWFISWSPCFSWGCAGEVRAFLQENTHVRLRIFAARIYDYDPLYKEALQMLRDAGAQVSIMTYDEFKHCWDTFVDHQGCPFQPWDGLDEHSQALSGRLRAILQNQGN
APOBEC3G inh = APOBEC3G DNA deaminase inhibitors, primary screen, biochemical, fluorescence, single-stranded DNA substrate, uHTS | DNA dC->dU-editing enzyme APOBEC-3G (Homo sapiens), Q9HC16 | recombinant A3G, ssDNA deamination FAM/TAMRA fluorescence | inhibition, % at 20 µM | 330,000 tested, 0.28% active;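 active means inhibition of at least 40% at 20 µM, with no more than 30% in the related APOBEC3A deaminase screen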;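 further: plate controls were DMSO wells with A3G for no effect and wells lacking A3G enzyme for full effect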
Target sequence (Q9HC16 whole entry, looked up): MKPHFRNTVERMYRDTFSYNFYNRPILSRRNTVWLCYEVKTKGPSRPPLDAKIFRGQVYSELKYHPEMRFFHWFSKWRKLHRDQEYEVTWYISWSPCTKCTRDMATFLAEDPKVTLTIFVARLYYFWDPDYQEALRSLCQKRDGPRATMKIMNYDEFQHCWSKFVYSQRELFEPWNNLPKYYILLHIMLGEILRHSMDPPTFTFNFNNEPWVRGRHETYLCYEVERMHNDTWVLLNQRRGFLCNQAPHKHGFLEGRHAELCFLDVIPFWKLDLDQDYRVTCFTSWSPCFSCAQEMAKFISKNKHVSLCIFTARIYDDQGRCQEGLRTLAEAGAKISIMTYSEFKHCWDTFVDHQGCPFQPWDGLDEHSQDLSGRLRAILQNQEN
The depositor's hits bear a star; · = no result shown.

SMILES	AHR act	Arrestin-AP2 inh	PolyA inh	UCH37 DUB inh	A3A deaminase	APOBEC3G inh
CN(C)c1ccc(/C=[N+](\[O-])C(C)(C)C=NO)cc1	·	·	·	22.9*	·	·
COc1ccc2c(c1)c(C(=O)CN1CCOCC1)c(C)n2C	6.2	-2.3	4.0	2.0	5.5	0.7
COc1ccc(/C(C)=N/Nc2nc3ccccc3n3cnnc23)cc1OC	61.1*	·	-8.9	·	-2.3	-5.9
CN1C(=O)NC(c2ccccc2)C2=C1CN(c1ccc3ccccc3c1)C2=O (configuration not stated)	67.8*	-2.4	-10.5	-42.9	4.0	-2.6
Nc1c(C(=O)c2ccc(Br)s2)oc2ccccc12	67.8*	8.9	-13.5	-1.9	2.7	2.7
O=c1c(C=NOCc2ccc(Cl)cc2Cl)c[nH]n1-c1cccc(Cl)n1	·	·	·	2.9	·	·
CCOC(=O)CCCCC(=O)c1[nH]c(=O)[nH]c1CSc1nc(C)cc(C)n1	4.7	-4.9	16.7	7.2	1.8	2.2
O=C(COC(=O)c1ccc(Br)o1)NCc1ccc(F)cc1	-0.9	26.1	·	2.0	1.6	0.4
COc1ccc(C=NNC(=O)C[n+]2ccccc2)c(OC)c1	·	·	·	3.1	·	·
Cc1ccc(CN2CCN(N=Cc3sccc3C)CC2)c(C)c1	·	·	·	0.8	·	·
Cc1cc(-c2n[nH]c(=S)n2N=Cc2ccco2)n[nH]1	·	·	·	4.7	·	·
CCCCCC(=O)NN=Cc1ccc(N(C)C)cc1	·	·	·	-226.0	·	·
O=c1c(=Cc2cc([N+](=O)[O-])cc([N+](=O)[O-])c2O)sc2nc3ccccc3n12	·	·	·	27.0*	·	·
Brc1ccc(C2Nc3cccc4cccc(c34)N2)o1	34.7	54.3*	-6.5	-5.9	9.8	20.5
CCOc1ccc2[nH]c3c(N4CCC5(CC4)OCCO5)ncnc3c2c1	71.2*	·	-1.7	-138.2	1.3	-0.8
CCOC(=O)N1CCN(c2cc(NCCC(=O)O)c3c4c(onc24)-c2ccccc2C3=O)CC1	43.4	26.5	·	26.8*	25.4	32.1
CC(=NNC(=O)CNC(=O)C(c1ccccc1)c1ccccc1)c1ccc(C(C)(C)C)cc1	·	·	·	-0.3	·	·
Cc1nc(NC(=O)c2ccccc2)sc1-c1csc(Nc2ccc(Cl)cc2)n1	58.5*	·	-6.4	·	-2.3	-6.3
COc1ccc(NN=C(C=NO)C(=O)c2ccc(OC)cc2)cc1	·	·	·	6.0	·	·
Cc1nn(-c2ccc(Br)cc2)c(=O)c2ccccc12	56.9*	-8.0	-21.5	0.2	1.0	-5.8
C=CCNC(=O)/C(C#N)=C/c1ccc(C)o1	-2.9	24.2	18.7	21.9*	0.6	-0.3
CC(C)c1c(C(=O)NN=Cc2ccco2)nnn1-c1nonc1N	·	·	·	3.9	·	·
C=CCNC(=S)Nc1cccc2ccccc12	3.8	-2.3	2.0	4.2	-1.6	-5.9
COc1ccc(-c2nn(-c3ccccc3)cc2/C=N/NC(=S)NC(C)C)cc1OC	55.3*	-5.3	-6.1	·	-4.7	-8.8
CCCc1nc2c(s1)CCc1onc(-c3cccc([N+](=O)[O-])c3)c1-2	3.9	-9.8	6.9	31.7*	-1.5	-11.0
SMILES	AHR act	Arrestin-AP2 inh	PolyA inh	UCH37 DUB inh	A3A deaminase	APOBEC3G inh
O=c1oc(Nc2cccc(F)c2)nc2ccccc12	3.2	0.7	0.5	0.5	-1.6	-6.3
O=C(Nc1cccc2nsnc12)c1ccc(-c2ccc(Br)cc2)o1	49.0*	22.7	0.0	-17.2	-2.3	-5.2
CCCCNC(=O)C(=O)NN=Cc1cccc(Br)c1	·	·	·	1.7	·	·
O=C(Nc1ccc(F)c(Cl)c1)Nc1csc2ccccc12	72.7*	19.6	-11.0	5.4	-4.0	-8.3
CN(c1ccc(C(=O)Nc2cccnc2)cc1)S(=O)(=O)c1ccc(Cl)cc1	41.2	-2.0	-2.5	3.7	1.3	1.3
COc1ccc(C2C(C#N)=C(C)NC3=C2C(=O)c2ccccc23)cc1 (configuration not stated)	3.5	8.1	-16.9	8.5	3.5	5.1
CC(=NNc1ccc(C(=O)O)cc1)c1ccc(Cl)s1	·	·	·	9.2	·	·
Cc1ccc(C)c(CSc2nc3[nH]ncc3c(=O)[nH]2)c1	47.9*	8.4	7.2	1.5	1.2	-1.0
CC(=NNC(=O)c1cc(C)nc2ccccc12)c1cccc(Cl)c1	·	·	·	2.3	·	·
Cc1cccc(N=c2c([N+](=O)[O-])nn(-c3ccc(Cl)cc3)n2O)c1	61.7*	-12.7	-3.8	2.9	3.3	-4.4
COc1cccc(-c2cc3c(-n4cccc4)ncnc3o2)c1	56.0*	2.4	-30.3	-123.2	-1.0	-3.1
Nc1c(C(=O)Nc2nccs2)sc2nc(-c3cccs3)cc(C(F)(F)F)c12	65.2*	1.1	-15.9	-1.2	-9.4	-4.3
CCOC(=O)c1c(C)nc2c(c1-c1ccccc1)C(=O)c1ccccc1-2	-12.5	0.6	-3.0	2.7	-3.2	-4.2
CCSc1ncc(C=NNc2ccc(Cl)cc2)n1C	·	·	·	-0.6	·	·
NC(=O)N=Nc1c(O)[nH]c2c(Br)cc(Br)cc12	50.3*	·	-1.3	·	-0.4	-9.2
Nn1c(SCC(=O)NCCC2=CCCCC2)nnc1C(F)(F)F	49.5*	-7.2	3.4	3.6	-0.6	-3.2
COc1ccc(N=C2NC(=O)CS2)c([N+](=O)[O-])c1	0.0	2.6	-1.8	4.1	-1.3	-4.7
Cn1c(C(C#N)/C(=N\S(=O)(=O)c2cccs2)c2ccccc2)nc2ccccc21 (configuration not stated)	79.2*	18.1	27.2	·	-3.7	-4.9
COc1ccc2sc(-c3ccccc3OC)c(C#CCCO)c2c1	74.4*	4.5	·	2.6	2.6	-1.0
NC(=O)c1ccc(C=NO)[n+](Cc2ccccc2)c1	·	·	·	9.3	·	·
Cc1c(C=NNC(=O)c2ccc(Br)cc2)c2ccccn2c1C(=O)c1ccncc1	2.6	13.9	·	6.3	0.0	-1.4
Cc1ccsc1C=Nn1cnc2sc(C)c(C)c2c1=O	·	·	·	4.7	·	·
NC(=S)NN=C1CC(n2nnnc2-c2ccccc2)C2COC1O2 (configuration not stated)	·	·	·	2.8	·	·
O=C(NNC1=Nc2ccccc2SC1)c1cccc([N+](=O)[O-])c1	48.5*	28.4	13.3	0.5	1.7	-3.1
COc1ccc(OC)c(-c2csc(NC(=O)C3=COCCO3)n2)c1	49.8*	-8.7	12.2	-1.3	-3.8	-7.3
SMILES	AHR act	Arrestin-AP2 inh	PolyA inh	UCH37 DUB inh	A3A deaminase	APOBEC3G inh
COc1cc(NC(=O)c2c(F)c(F)c(F)c(F)c2F)c(OC)cc1Cl	27.7	-5.2	0.0	4.3	6.1	0.1
CC(C)(NO)C(=NO)c1ccc(Br)cc1	·	·	·	5.0	·	·
O=C1C2C3CCCC3=C3CCCC3C2C(=O)N1c1cccc(Cl)c1 (configuration not stated)	10.4	-7.9	3.6	18.7	0.9	-5.8
Cc1ccccc1N=Nc1c(O)[nH]c2ccccc12	47.8*	14.4	-6.5	6.2	1.8	28.7
Cn1c(=O)[nH]c(=O)c2[nH]c(CO)nc21	·	3.9	·	·	·	·
N#Cc1c(N)c2ccccn2c1C(=O)c1ccc(Br)cc1	61.4*	4.5	-15.4	0.3	-0.6	-1.1
CCOc1cccc(C(=O)Nc2cccc(C(=O)NCC(C)C)c2)c1	71.1*	5.5	1.3	1.5	-3.2	-8.2

Screening data (PubChem)
